Screening data from PubChem.
INS-1E ATP HTS – protection of INS-1E cells from cytokine death, primary screen, ATP luminescence, single point | INS-1E cytokine-induced death, 48 h; normalised: neutral wells 0, positive control 100 | protection from cytokine-induced ATP loss, % at 10 µM | actives 0.1% (n = 20,000);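 active means mean replicate protection from cytokine-induced ATP loss at least 50% and at least 75% of replicates each reaching 50%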
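Assay system: INS-1E rat cells / Quantity: 8000 cells per well / Medium: RPMI without phenol red, 5% FBS / Probe or stimulus: three-cytokine cocktail (IFN-γ, TNF-α, IL-1β) / Dosing: one compound concentration, pin transfer / Timing: 48 h co-treatment, 10 min post-lysis read / Technique: CellTiter-Glo luminescence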
A1 apoptosis 2 – A1 inhibitors via caspase activation, primary screen, cell-based, luminescence, HTS, two replicates; caspase activation, % (test concentration not listed); AID 2465, 2010; MEF A1-2A-BIM cells, caspase-Glo luminescence, 3 h; percent of clofoctol response, DMSO zero; 24,000 tested, under 10 active; in the data active means caspase activation above about 5.9%
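Test system – A1-2A-BIM-expressing MEF cells · Input – 2500 cells/well · Medium – RPMI-1640 growth medium with 10% FBS · Compound dosing – 50 nL pinned compound · Timing – 3 h compound exposure at 37 °C · Technique – Caspase-Glo luminescence (DEVD substrate) · Evaluation – Caspase-3/7 activity from luminescence increase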
T cruzi intra – inhibitors of intracellular Trypanosoma cruzi, primary screen, cell-based, plate reader, single point, set 2; activity score (inhibition), % at 5.01 µM; AID 651903, 2012; intracellular Trypanosoma cruzi in host cells; actives 4.9% (n = 22,000); in the data active means activity score above about 55%;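 further: parasites and compound incubated about four days before reading; 0% = median of neutral control wells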
Starred values were filed as active, the others as inactive; . = no result shown. Only a selection was taken, and hits are over-represented in it overall.

SMILES | INS-1E ATP HTS | A1 apoptosis 2 | T cruzi intra
CN(C)CCCOc1ccc(/C=N/NC(=O)CCCCCCC(=O)NO)cc1 | . | -1 | .
C[C@@H]1CN([C@@H](C)CO)C(=O)Cc2cc(N(C)C)ccc2O[C@H]1CN(C)Cc1ccc(C(=O)Nc2ccccc2N)cc1 | . | 0 | .
C[C@@H]1CN([C@@H](C)CO)C(=O)Cc2cc(NS(=O)(=O)c3cn(C)cn3)ccc2O[C@@H]1CN(C)S(=O)(=O)c1cn(C)cn1 | -16 | 0 | -5
C[C@@H]1CN([C@@H](C)CO)C(=O)c2cccc(NC(=O)c3nc4ccccc4s3)c2O[C@@H]1CN(C)Cc1ccc(C(F)(F)F)cc1 | -56 | -1 | 61*
C[C@H](CO)N1C[C@H](C)[C@@H](CN(C)Cc2ccc(Oc3ccccc3)cc2)Oc2ccc(N(C)C)cc2C1=O | -10 | -2 | 71*
C[C@@H]1CN([C@H](C)CO)C(=O)c2cccc(NC(=O)C3CC3)c2O[C@H]1CN(C)Cc1ccc(Oc2ccccc2)cc1 | -56 | . | 63*
COc1ccc(NC(=O)Nc2cccc3c2O[C@H](CN(C)Cc2ccc(C(=O)Nc4ccccc4N)cc2)[C@H](C)CN([C@H](C)CO)C3=O)cc1 | 9 | . | 61*
C[C@H](CO)N1C[C@H](C)[C@@H](CN(C)Cc2ccc(C(=O)Nc3ccccc3N)cc2)Oc2ccc(NC(=O)Nc3ccc(F)cc3)cc2C1=O | -8 | . | 26
C[C@@H]1CN([C@H](C)CO)C(=O)c2cccc(NC(=O)c3cnccn3)c2O[C@@H]1CN(C)Cc1ccc(Cl)c(Cl)c1 | -20 | 0 | 26
C[C@H](CO)N1C[C@H](C)[C@H](CN(C)Cc2ccc(-c3ccccc3)cc2)Oc2c(NC(=O)c3ccc(-c4nccs4)cc3)cccc2C1=O | -46 | -1 | 52
Cc1ccc(S(=O)(=O)Nc2ccc3c(c2)CC(=O)N([C@H](C)CO)C[C@H](C)[C@@H](CN(C)Cc2ccc(-c4ccccc4)cc2)O3)cc1 | . | -1 | .
O=C(N/N=C\c1cccc(O)c1O)c1ccccc1O | -133 | . | 68*
COc1ccc(S(=O)(=O)N(C)C[C@@H]2OCCCC[C@@H](C)Oc3ccc(NC(=O)NC(C)C)cc3C(=O)N([C@@H](C)CO)C[C@@H]2C)cc1 | . | 0 | .
C[C@@H]1CN([C@H](C)CO)C(=O)c2cccc(NC(=O)c3ccncc3)c2O[C@H]1CN(C)Cc1ccc2c(c1)OCO2 | -9 | 1 | 87*
C[C@H](CO)N1C[C@H](C)[C@H](CN(C)S(=O)(=O)c2ccc(F)cc2)Oc2ccc(NC(=O)Nc3ccc(F)cc3)cc2CC1=O | -7 | -1 | 23
C[C@@H]1CN([C@H](C)CO)C(=O)c2cc(N(C)C)ccc2O[C@@H](C)CCCCO[C@H]1CN(C)C(=O)C1CCCCC1 | . | 2 | .
C[C@H]1CN([C@@H](C)CO)C(=O)Cc2cc(NC(=O)C3CC3)ccc2O[C@H]1CN(C)CC1CC1 | 6 | . | -15
C[C@H]1CN([C@@H](C)CO)C(=O)Cc2cc(NS(=O)(=O)c3ccc(F)cc3)ccc2O[C@H]1CN(C)Cc1ccc(Cl)c(Cl)c1 | -15 | . | 40
C[C@H]1CN([C@@H](C)CO)C(=O)c2cccc(NC(=O)Nc3cccc4ccccc34)c2O[C@H]1CN(C)C(=O)Nc1ccc(C(F)(F)F)cc1 | -29 | 1 | 63*
Cc1ccc(S(=O)(=O)Nc2ccc3c(c2)C(=O)N([C@H](C)CO)C[C@H](C)[C@H](CN(C)S(=O)(=O)c2ccc(Cl)cc2)O3)cc1 | . | . | 47*
CC(C)NC(=O)Nc1ccc2c(c1)CC(=O)N([C@@H](C)CO)C[C@H](C)[C@@H](CN(C)S(=O)(=O)c1ccc(Cl)cc1)O2 | 4 | 0 | 6
C[C@@H]1CN([C@@H](C)CO)C(=O)Cc2cc(NS(=O)(=O)c3ccc(Cl)cc3)ccc2O[C@@H]1CN(C)Cc1ccccc1 | -8 | -1 | 35
C[C@H](CO)N1C[C@H](C)[C@@H](CN(C)C(=O)NC2CCCC2)OCc2cn(nn2)CCCC1=O | . | 0 | -1
C[C@@H]1CN([C@@H](C)CO)C(=O)Cc2cc(NC(=O)Nc3cccc4ccccc34)ccc2O[C@H]1CN(C)Cc1ccc(-c2ccccc2)cc1 | . | 1 | .
Cc1ccc(S(=O)(=O)Nc2ccc3c(c2)CC(=O)N([C@H](C)CO)C[C@H](C)[C@H](CN(C)S(=O)(=O)c2ccccc2)O3)cc1 | 5 | 0 | -7
SMILES | INS-1E ATP HTS | A1 apoptosis 2 | T cruzi intra
C[C@@H]1CCCCO[C@H](CN(C)C(=O)Nc2ccc(C(F)(F)F)cc2)[C@H](C)CN([C@@H](C)CO)C(=O)c2cc(N(C)C)ccc2O1 | . | -1 | .
Cc1noc(C)c1NC(=O)Nc1cccc2c1O[C@H](CN(C)C(=O)Nc1ccccc1)[C@@H](C)CN([C@@H](C)CO)C2=O | 7 | 0 | -27
C[C@@H]1CN([C@@H](C)CO)C(=O)Cc2cc(NC(=O)Nc3ccc(C(F)(F)F)cc3)ccc2O[C@@H]1CN(C)CC1CCCCC1 | -46 | . | 77*
Cc1ccc(S(=O)(=O)Nc2ccc3c(c2)C(=O)N([C@@H](C)CO)C[C@@H](C)[C@H](CN(C)C(=O)Cc2ccccc2)OCCCC[C@@H](C)O3)cc1 | . | -1 | .
COc1ccc(CN(C)C[C@@H]2Oc3ccc(NC(=O)Nc4cccc5ccccc45)cc3CC(=O)N([C@H](C)CO)C[C@H]2C)cc1 | -4 | 1 | 65*
COc1ccc(S(=O)(=O)Nc2ccc3c(c2)C(=O)N([C@H](C)CO)C[C@H](C)[C@@H](CN(C)S(=O)(=O)c2ccc(Cl)cc2)O3)cc1 | -3 | . | -2
C[C@@H]1CN([C@@H](C)CO)C(=O)c2cccc(NC(=O)c3ccncc3)c2O[C@H]1CN(C)C(=O)NC1CCCCC1 | 17 | 0 | -26
COc1ccc(C#Cc2cnc3c(c2)C(=O)N([C@H](C)CO)C[C@H](C)[C@H](CN(C)S(=O)(=O)c2ccc(C)cc2)O3)cc1OC | . | 0 | 34
C[C@H]1CN([C@@H](C)CO)C(=O)Cc2cc(NS(=O)(=O)c3ccc(Cl)cc3)ccc2O[C@@H]1CN(C)Cc1ccncc1 | 14 | 0 | -27
CC(C)NC(=O)Nc1ccc2c(c1)C(=O)N([C@H](C)CO)C[C@@H](C)[C@H](CN(C)C(=O)NC1CCCCC1)O2 | 4 | . | -8
O=C(N/N=C/c1cccc2ccccc12)c1ccccn1 | 4 | -6 | -16
C[C@H](CO)N1C[C@H](C)[C@H](CN(C)Cc2ccc(-c3ccccc3)cc2)Oc2c(NS(=O)(=O)c3ccc(F)cc3)cccc2C1=O | -33 | 0 | 58*
C[C@@H]1CN([C@@H](C)CO)C(=O)Cc2cc(NC(=O)Nc3cccc4ccccc34)ccc2O[C@H]1CN(C)Cc1ccc(Cl)c(Cl)c1 | . | 1 | .
Cc1ccc(S(=O)(=O)Nc2cccc3c2O[C@@H](CN(C)Cc2ccc(Oc4ccccc4)cc2)[C@@H](C)CN([C@H](C)CO)C3=O)cc1 | -64 | 0 | 65*
C[C@@H]1CN([C@@H](C)CO)C(=O)c2cccc(NC(=O)CCCCCC(=O)Nc3ccccc3N)c2O[C@@H]1CN(C)Cc1ccncc1 | . | 0 | .
